Data on 7 compounds can be found in ChEMBL document CHEMBL1122739, “Potential inhibitors of nucleotide biosynthesis. 2. Halomethyl ketone derivatives of pyrimidine nucleosides” (J Med Chem, 1984).

A word on the half-life: it is how long it takes for the measured level to halve. A high value points to slow loss. As a reminder, the ILS is the gain in survival time of treated over control animals, in per cent. Read a high ILS as much gain in survival.

Data set [1] is described as follows: Half-life period determined in water at room temperature. In kind it is ADME.
Data set [2] can be described thus: Ratio of the cytotoxic concentrations (I50''s) against H.Ep.-2 and L1210 cells. Format: functional.
For a further data set, the system named is L1210. The experiment in a line: Concentration that produces 50 % inhibition of proliferation of L1210 cells in suspension culture in 48 h,. The following applies: Mus musculus, L1210, 48 h; read-out: I50. In kind it is functional, cell-based. In outline:
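L1210 cells grown in suspension culture for 48 h with compound. I50 is the concentration giving 50% inhibition of proliferation relative to control growth.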

A further data set relates to HEp-2. The experiment in a line: Concentration that produces 50 % inhibition of cloning of H.Ep.-2 cells in suspension culture, over a 12-day period. Particulars: Homo sapiens, HEp-2, 288 h; read-out: I50. In kind it is functional, cell-based. A digest of the protocol:
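H.Ep.-2 cells tested by cloning over a 12-day period. I50 is the concentration giving 50% inhibition of colony formation relative to untreated control growth.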

Data set [3] has as its system Mus musculus. The data set is described as follows: Activity against P388 leukemia was determined in vivo. The percent increase in life span at a compound dose of 100 mg/kg. Format: functional. A digest of the protocol: (§1)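 P388 leukemia in vivo; dosing given as a single injection on days 1-5. Read-out is the percent increase in life span relative to untreated controls.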

Data set [4] relates to Mus musculus. The data set is described as follows: Activity against P388 leukemia was determined in vivo. The percent increase in life span at a compound dose of 50 mg/kg. Format: functional. In outline: as §1
For data set [5], the system named is Mus musculus. The experiment in a line: Activity against P388 leukemia was determined in vivo. The percent increase in life span at a compound dose of 200 mg/kg. In kind it is functional. In outline: as §1
A short description of data set [6]: Ratio of the cytotoxic concentrations (I50's) against H.Ep.-2 and L1210 cells. Format: functional.
Data set [7] relates to Mus musculus. The experiment in a line: Activity against P388 leukemia was determined in vivo. The percent increase in life span at a compound dose of 12.5 mg/kg. Format: functional. In outline: as §1
Data set [8] deals with Mus musculus. The data set is described as follows: Activity against P388 leukemia was determined in vivo. The percent increase in life span at a compound dose of 25 mg/kg. Format: functional. In outline: as §1

The structures appear in SMILES notation. pIC50: −log10 of the molar value.

In data set [1], `Cc1cn(C2CC(O)C(C(=O)Nc3ccc(C(=O)CCl)cc3)O2)c(=O)[nH]c1=O` (stereo not given) registered a half-life of more than 52 h. For the same compound, in data set [2], the Ratio is recorded as 14. The pIC50 in the data set on L1210 was 4.55; with HEp-2, 4.52. The ILS at 100 mg/kg with Mus musculus [3] worked out at 14%.

With `Cc1cn(C2CC(O)C(CNC(=O)c3ccc(C(=O)CBr)cc3)O2)c(=O)[nH]c1=O` (stereo not given), the ILS at 50 mg/kg in the data set with Mus musculus [4] is 15%. This compound also had a half-life in [1] of 1 h. Besides, the Ratio in data set [2] was 15. Further, the pIC50 in the data set on L1210 is less than 4.15; in the data set on HEp-2, less than 4.40.

Consider `Cc1cn(C2CC(O)C(C(=O)Nc3ccc(C(=O)CBr)cc3)O2)c(=O)[nH]c1=O` (stereo not given), for which, in the data set on Mus musculus [5], the ILS at 200 mg/kg was 38%. The half-life in data set [1] is 4 h. In data set [2], the Ratio worked out at 38. Besides, the pIC50 is 5.22 in the data set with L1210 and 4.92 in the data set with HEp-2.

The compound `Cc1cn(C2CC(O)C(CCC(=O)CCl)O2)c(=O)[nH]c1=O` (stereo not given) registered an ILS at 50 mg/kg in the data set with Mus musculus [4] of 10%. In addition, the half-life in data set [1] was more than 52 h. Further, the pIC50 was 4.18 in the data set on L1210 and 4.60 with HEp-2. For the same compound, the Ratio in [6] is recorded as 10.

The compound `Cc1cn(C2CC(O)C(CCC(=O)CBr)O2)c(=O)[nH]c1=O` (stereo not given) had a half-life in data set [1] of 1.8 h. In addition, the Ratio in [2] worked out at 16. In addition, the pIC50 in the data set on L1210 is 3.96; in the data set with HEp-2 it was 4.26. This compound had an ILS at 12.5 mg/kg in the data set with Mus musculus [7] of 16%.

In data set [1], `Cc1cn(C2CC(O)C(CCC(=O)CI)O2)c(=O)[nH]c1=O` (stereo not given) showed a half-life of 4 h. Besides, in data set [2], the Ratio is 16. Besides, the pIC50 was 4.70 in the data set on L1210 and 4.77 in the data set with HEp-2. The same compound displayed an ILS at 25 mg/kg in the data set on Mus musculus [8] of 16%.

`Cc1cn(C2CC(O)C(C(=O)Nc3ccc(C(=O)CI)cc3)O2)c(=O)[nH]c1=O` (stereo not given): in [1], the half-life is 13 h. Besides, the Ratio in data set [2] worked out at 5. In addition, the pIC50 was 5.10 in the data set with L1210 and 4.54 with HEp-2. In the data set with Mus musculus [8], the ILS at 25 mg/kg was 5%.
